≈ marks a conversion by molar mass, not a printed value.
Experiments:
Escherichia coli [1] = assay: Antibacterial activity against Escherichia coli KCTC 1924 after 24 hrs by two-fold serial dilution method; assay type: functional; settings: KCTC 1924, 24 h
In short: (§1)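 Strains grown to mid-log phase in Mueller-Hinton broth, then diluted 1000-fold in the same broth to about 10^5 CFU/mL. Compounds were made up as DMSO stocks and two-fold serially diluted from a final top concentration of 64 µg/mL. Incubation was 37 °C for 24 h. Growth was read as absorbance at 630 nm on a microplate reader. MIC assays were run in triplicate.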

Staphylococcus aureus [2] = assay: Antibacterial activity against quinolone-resistant Staphylococcus aureus CCARM 3505 after 24 hrs by two-fold serial dilution method; assay type: functional; settings: CCARM 3505, 24 h
In short: (§2)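 Broth microdilution MIC. Bacteria grown to mid-log phase in Mueller-Hinton broth, diluted 1000-fold, about 10^5 CFU/mL. Compounds from DMSO stocks, two-fold serial dilution from a final 64 µg/mL. Incubation at 37 °C for 24 h. Growth read as absorbance at 630 nm on a microplate reader. Run in triplicate.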

Salmonella typhimurium = assay: Antibacterial activity against Salmonella typhimurium 2421 after 24 hrs by two-fold serial dilution method; assay type: functional, Salmonella enterica subsp. enterica serovar Typhimurium; settings: Salmonella enterica, 2421, 24 h; in short: as §1
Pseudomonas aeruginosa [3] = assay: Antibacterial activity against Pseudomonas aeruginosa 2004 after 24 hrs by two-fold serial dilution method; assay type: functional; settings: Pseudomonas aeruginosa, 2004, 24 h; in short: as §1
Staphylococcus aureus [4] = assay: Antibacterial activity against Staphylococcus aureus KCTC 503 after 24 hrs by two-fold serial dilution method; assay type: functional; settings: KCTC 503, 24 h; in short: as §1
Staphylococcus aureus [5] = assay: Antibacterial activity against methicillin-resistant Staphylococcus aureus CCARM 3506 after 24 hrs by two-fold serial dilution method; assay type: functional; settings: CCARM 3506, 24 h; in short: as §2
Pseudomonas aeruginosa [6] = assay: Antibacterial activity against Pseudomonas aeruginosa 2742 after 24 hrs by two-fold serial dilution method; assay type: functional; settings: Pseudomonas aeruginosa, 2742, 24 h; in short: as §1
Streptococcus mutans = assay: Antibacterial activity against Streptococcus mutans 3065 after 24 hrs by two-fold serial dilution method; assay type: functional; settings: Streptococcus mutans, 3065, 24 h; in short: as §1
Staphylococcus aureus [7] = assay: Antibacterial activity against Staphylococcus aureus RN4220 after 24 hrs by two-fold serial dilution method; assay type: functional; settings: RN4220, 24 h; in short: as §2
Candida albicans = assay: Antifungal activity against Candida albicans 7535 after 24 hrs by two-fold serial dilution method; assay type: functional; settings: Candida albicans, 7535, 24 h
Staphylococcus aureus [8] = assay: Antibacterial activity against methicillin-resistant Staphylococcus aureus CCARM 3167 after 24 hrs by two-fold serial dilution method; assay type: functional; settings: CCARM 3167, 24 h; in short: as §2
Staphylococcus aureus [9] = assay: Antibacterial activity against quinolone-resistant Staphylococcus aureus CCARM 3519 after 24 hrs by two-fold serial dilution method; assay type: functional; settings: CCARM 3519, 24 h; in short: as §2
Escherichia coli [10] = assay: Antibacterial activity against Escherichia coli CCARM 1356 after 24 hrs by two-fold serial dilution method; assay type: functional; settings: CCARM 1356, 24 h; in short: as §1
Staphylococcus aureus [11] = assay: Antibacterial activity against Staphylococcus aureus KCTC 209 after 24 hrs by two-fold serial dilution method; assay type: functional; settings: KCTC 209, 24 h; in short: as §1
Staphylococcus aureus [12] = assay: Bactericidal activity against methicillin-resistant Staphylococcus aureus CCARM 3506 after 24 hrs by agar plate method; assay type: functional; settings: CCARM 3506, 24 h
In short: (§3)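 5 µL from each well without visible growth plated on fresh Mueller-Hinton agar, then 37 °C for a further 24 h. MBC is the lowest concentration giving no visible colonies. Run in triplicate.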

Staphylococcus aureus [13] = assay: Bactericidal activity against methicillin-resistant Staphylococcus aureus CCARM 3167 after 24 hrs by agar plate method; assay type: functional; settings: CCARM 3167, 24 h; in short: as §3
Staphylococcus aureus [14] = assay: Bactericidal activity against Staphylococcus aureus RN4220 after 24 hrs by agar plate method; assay type: functional; settings: RN4220, 24 h
In short: (§4)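 Samples of 5 µL from MIC wells with no visible growth were plated onto fresh Mueller-Hinton agar and incubated a further 24 h at 37 °C. MBC is the lowest concentration giving no visible colony growth on the agar. Assays were run in triplicate.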

Staphylococcus aureus [15] = assay: Bactericidal activity against quinolone-resistant Staphylococcus aureus CCARM 3505 after 24 hrs by agar plate method; assay type: functional; settings: CCARM 3505, 24 h; in short: as §3
Escherichia coli [16] = assay: Bactericidal activity against Escherichia coli KCTC 1924 after 24 hrs by agar plate method; assay type: functional; settings: KCTC 1924, 24 h; in short: as §4
Staphylococcus aureus [17] = assay: Bactericidal activity against Staphylococcus aureus KCTC 503 after 24 hrs by agar plate method; assay type: functional; settings: KCTC 503, 24 h; in short: as §3
Staphylococcus aureus [18] = assay: Bactericidal activity against quinolone-resistant Staphylococcus aureus CCARM 3519 after 24 hrs by agar plate method; assay type: functional; settings: CCARM 3519, 24 h; in short: as §3

O=C(O)CN1C(=O)/C(=C/c2ccc(/C=N/n3c(-c4ccc(Cl)cc4)n[nH]c3=S)cc2)SC1=S
MIC (Escherichia coli [1]): > 128 µg/mL
MIC (Staphylococcus aureus [2]): > 64 µg/mL
MIC (Salmonella typhimurium): > 128 µg/mL
MIC (Pseudomonas aeruginosa [3]): > 128 µg/mL
MIC (Staphylococcus aureus [4]): > 64 µg/mL
MIC (Staphylococcus aureus [5]): > 64 µg/mL
MIC (Pseudomonas aeruginosa [6]): > 128 µg/mL
MIC (Streptococcus mutans): > 64 µg/mL
MIC (Staphylococcus aureus [7]): > 64 µg/mL
MIC (Candida albicans): > 64 µg/mL
MIC (Staphylococcus aureus [8]): > 64 µg/mL
MIC (Staphylococcus aureus [9]): > 64 µg/mL
MIC (Escherichia coli [10]): > 128 µg/mL
MIC (Staphylococcus aureus [11]): > 64 µg/mL

O=C(O)CN1C(=O)/C(=C/c2ccc(/C=N/n3c(-c4ccc(Br)cc4)n[nH]c3=S)cc2)SC1=S
MIC (Escherichia coli [1]): > 128 µg/mL
MIC (Staphylococcus aureus [2]): > 64 µg/mL
MIC (Salmonella typhimurium): > 128 µg/mL
MIC (Pseudomonas aeruginosa [3]): > 128 µg/mL
MIC (Staphylococcus aureus [4]): > 64 µg/mL
MIC (Staphylococcus aureus [5]): > 64 µg/mL
MIC (Pseudomonas aeruginosa [6]): > 128 µg/mL
MIC (Streptococcus mutans): > 64 µg/mL
MIC (Staphylococcus aureus [7]): > 64 µg/mL
MIC (Candida albicans): > 64 µg/mL
MIC (Staphylococcus aureus [8]): > 64 µg/mL
MIC (Staphylococcus aureus [9]): > 64 µg/mL
MIC (Escherichia coli [10]): > 128 µg/mL
MIC (Staphylococcus aureus [11]): > 64 µg/mL

Cc1cccc(-c2n[nH]c(=S)n2/N=C/c2ccc(/C=C3\SC(=S)NC3=O)cc2)c1
MBC (Staphylococcus aureus [12]): > 256 µg/mL
MBC (Staphylococcus aureus [13]): > 256 µg/mL
MIC (Escherichia coli [1]): 32 µg/mL (≈ 73.1 µM)
MIC (Staphylococcus aureus [2]): 32 µg/mL (≈ 73.1 µM)
MBC (Staphylococcus aureus [14]): > 256 µg/mL
MIC (Salmonella typhimurium): > 128 µg/mL
MBC (Staphylococcus aureus [15]): > 256 µg/mL
MBC (Escherichia coli [16]): 256 µg/mL (≈ 585 µM)
MIC (Pseudomonas aeruginosa [3]): > 128 µg/mL
MBC (Staphylococcus aureus [17]): > 256 µg/mL
MIC (Staphylococcus aureus [4]): 32 µg/mL (≈ 73.1 µM)
MIC (Staphylococcus aureus [5]): 32 µg/mL (≈ 73.1 µM)
MIC (Pseudomonas aeruginosa [6]): > 128 µg/mL
MIC (Streptococcus mutans): > 64 µg/mL
MIC (Staphylococcus aureus [7]): 32 µg/mL (≈ 73.1 µM)
MIC (Candida albicans): > 64 µg/mL
MIC (Staphylococcus aureus [8]): 64 µg/mL (≈ 146 µM)
MIC (Staphylococcus aureus [9]): 32 µg/mL (≈ 73.1 µM)
MIC (Escherichia coli [10]): > 128 µg/mL
MBC (Staphylococcus aureus [18]): > 256 µg/mL
MIC (Staphylococcus aureus [11]): > 64 µg/mL

Cc1ccc(-c2n[nH]c(=S)n2/N=C/c2ccc(/C=C3\SC(=S)NC3=O)cc2)cc1
MIC (Escherichia coli [1]): > 128 µg/mL
MIC (Staphylococcus aureus [2]): > 64 µg/mL
MIC (Salmonella typhimurium): > 128 µg/mL
MIC (Pseudomonas aeruginosa [3]): > 128 µg/mL
MIC (Staphylococcus aureus [4]): > 64 µg/mL
MIC (Staphylococcus aureus [5]): > 64 µg/mL
MIC (Pseudomonas aeruginosa [6]): > 128 µg/mL
MIC (Streptococcus mutans): > 64 µg/mL
MIC (Staphylococcus aureus [7]): > 64 µg/mL
MIC (Candida albicans): > 64 µg/mL
MIC (Staphylococcus aureus [8]): > 64 µg/mL
MIC (Staphylococcus aureus [9]): > 64 µg/mL
MIC (Escherichia coli [10]): > 128 µg/mL
MIC (Staphylococcus aureus [11]): > 64 µg/mL

O=C1NC(=S)S/C1=C\c1ccc(/C=N/n2c(-c3cccc(Cl)c3)n[nH]c2=S)cc1
MIC (Escherichia coli [1]): > 128 µg/mL
MIC (Staphylococcus aureus [2]): > 64 µg/mL
MIC (Salmonella typhimurium): > 128 µg/mL
MIC (Pseudomonas aeruginosa [3]): > 128 µg/mL
MIC (Staphylococcus aureus [4]): > 64 µg/mL
MIC (Staphylococcus aureus [5]): > 64 µg/mL
MIC (Pseudomonas aeruginosa [6]): > 128 µg/mL
MIC (Streptococcus mutans): > 64 µg/mL
MIC (Staphylococcus aureus [7]): > 64 µg/mL
MIC (Candida albicans): > 64 µg/mL
MIC (Staphylococcus aureus [8]): > 64 µg/mL
MIC (Staphylococcus aureus [9]): > 64 µg/mL
MIC (Escherichia coli [10]): > 128 µg/mL
MIC (Staphylococcus aureus [11]): > 64 µg/mL

O=C1NC(=S)S/C1=C\c1ccc(/C=N/n2c(-c3ccc(Cl)cc3)n[nH]c2=S)cc1
MIC (Escherichia coli [1]): > 128 µg/mL
MIC (Staphylococcus aureus [2]): > 64 µg/mL
MIC (Salmonella typhimurium): > 128 µg/mL
MIC (Pseudomonas aeruginosa [3]): > 128 µg/mL
MIC (Staphylococcus aureus [4]): > 64 µg/mL
MIC (Staphylococcus aureus [5]): > 64 µg/mL
MIC (Pseudomonas aeruginosa [6]): > 128 µg/mL
MIC (Streptococcus mutans): > 64 µg/mL
MIC (Staphylococcus aureus [7]): > 64 µg/mL
MIC (Candida albicans): > 64 µg/mL
MIC (Staphylococcus aureus [8]): > 64 µg/mL
MIC (Staphylococcus aureus [9]): > 64 µg/mL
MIC (Escherichia coli [10]): > 128 µg/mL
MIC (Staphylococcus aureus [11]): > 64 µg/mL

O=C1NC(=S)S/C1=C\c1ccc(/C=N/n2c(-c3ccc(Br)cc3)n[nH]c2=S)cc1
MIC (Escherichia coli [1]): 64 µg/mL (≈ 127 µM)
MIC (Staphylococcus aureus [2]): > 64 µg/mL
MIC (Salmonella typhimurium): > 128 µg/mL
MBC (Escherichia coli [16]): > 256 µg/mL
MIC (Pseudomonas aeruginosa [3]): > 128 µg/mL
MIC (Staphylococcus aureus [4]): > 64 µg/mL
MIC (Staphylococcus aureus [5]): > 64 µg/mL
MIC (Pseudomonas aeruginosa [6]): > 128 µg/mL
MIC (Streptococcus mutans): > 64 µg/mL
MIC (Staphylococcus aureus [7]): > 64 µg/mL
MIC (Candida albicans): > 64 µg/mL
MIC (Staphylococcus aureus [8]): > 64 µg/mL
MIC (Staphylococcus aureus [9]): > 64 µg/mL
MIC (Escherichia coli [10]): > 128 µg/mL
MIC (Staphylococcus aureus [11]): > 64 µg/mL

O=C1NC(=S)S/C1=C\c1ccc(/C=N/n2c(-c3ccc(F)cc3)n[nH]c2=S)cc1
MIC (Escherichia coli [1]): > 128 µg/mL
MIC (Staphylococcus aureus [2]): > 64 µg/mL
MIC (Salmonella typhimurium): > 128 µg/mL
MIC (Pseudomonas aeruginosa [3]): > 128 µg/mL
MIC (Staphylococcus aureus [4]): > 64 µg/mL
MIC (Staphylococcus aureus [5]): > 64 µg/mL
MIC (Pseudomonas aeruginosa [6]): > 128 µg/mL
MIC (Streptococcus mutans): > 64 µg/mL
MIC (Staphylococcus aureus [7]): > 64 µg/mL
MIC (Candida albicans): > 64 µg/mL
MIC (Staphylococcus aureus [8]): > 64 µg/mL
MIC (Staphylococcus aureus [9]): > 64 µg/mL
MIC (Escherichia coli [10]): > 128 µg/mL
MIC (Staphylococcus aureus [11]): > 64 µg/mL

Reference: ChEMBL document CHEMBL3596093, “Synthesis and antimicrobial evaluation of 5-aryl-1,2,4-triazole-3-thione derivatives containing a rhodanine moiety” (2015)
